Source: PubChem BioAssay
Shown are actives, neighbours in structure and some others; about 3.1% of the full set was active somewhere.
hERG rescue = hERG rescue from dofetilide block, primary screen, cell-based, CHO-hERG, FluxOR thallium flux, dofetilide IC70 | activation (rescue from dofetilide block), less the hit threshold, % at 10 µM | Voltage-gated inwardly rectifying potassium channel KCNH2 (Homo sapiens), Q12809 | dofetilide IC70 present | actives 0.51% (n = 310,000);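 active = activation above the mean of controls blocked by dofetilide plus 5 SD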;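 note: thallium influx through hERG after potassium depolarization seen as dye fluorescence rise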
Target sequence (Q12809 whole entry, looked up): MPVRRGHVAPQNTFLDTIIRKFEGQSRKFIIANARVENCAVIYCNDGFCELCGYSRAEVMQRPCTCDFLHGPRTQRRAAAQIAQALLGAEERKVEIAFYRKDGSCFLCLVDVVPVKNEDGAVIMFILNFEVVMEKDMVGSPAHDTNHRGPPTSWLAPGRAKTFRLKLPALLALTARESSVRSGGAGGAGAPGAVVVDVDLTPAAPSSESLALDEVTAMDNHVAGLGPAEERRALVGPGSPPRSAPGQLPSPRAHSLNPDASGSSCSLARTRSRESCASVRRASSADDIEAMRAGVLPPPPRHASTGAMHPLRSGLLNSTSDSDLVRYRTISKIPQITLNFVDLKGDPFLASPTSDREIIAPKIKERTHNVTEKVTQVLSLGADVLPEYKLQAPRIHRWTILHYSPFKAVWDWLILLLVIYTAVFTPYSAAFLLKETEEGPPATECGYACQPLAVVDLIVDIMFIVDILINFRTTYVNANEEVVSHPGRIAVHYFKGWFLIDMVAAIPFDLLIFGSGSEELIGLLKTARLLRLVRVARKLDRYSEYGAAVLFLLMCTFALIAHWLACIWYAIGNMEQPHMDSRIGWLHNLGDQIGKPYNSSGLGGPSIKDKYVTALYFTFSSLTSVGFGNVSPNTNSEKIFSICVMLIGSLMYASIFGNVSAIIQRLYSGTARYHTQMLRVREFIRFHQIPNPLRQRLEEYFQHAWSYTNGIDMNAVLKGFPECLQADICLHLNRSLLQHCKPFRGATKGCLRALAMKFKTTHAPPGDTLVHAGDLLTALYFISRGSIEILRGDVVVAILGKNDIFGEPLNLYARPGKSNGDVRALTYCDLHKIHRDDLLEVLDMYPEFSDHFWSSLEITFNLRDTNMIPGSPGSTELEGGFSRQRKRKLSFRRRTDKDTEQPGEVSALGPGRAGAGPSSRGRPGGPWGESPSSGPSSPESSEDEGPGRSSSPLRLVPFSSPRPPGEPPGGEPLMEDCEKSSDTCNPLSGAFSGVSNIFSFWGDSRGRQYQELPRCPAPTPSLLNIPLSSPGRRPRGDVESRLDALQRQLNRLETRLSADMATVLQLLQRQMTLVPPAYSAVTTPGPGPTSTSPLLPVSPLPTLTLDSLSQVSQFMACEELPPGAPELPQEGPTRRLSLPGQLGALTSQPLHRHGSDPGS
KCNK3 block = human KCNK3 channel inhibitors, primary screen, CHO cells, FluxOR thallium flux, B-score | AID 602410, 2012 | B-score at 10 µM | FluxOR fluorescence; active compounds read low | actives 0.84% (n = 340,000);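 active = B-score under library mean minus 4 SD, starting fluorescence ratio at most library mean plus 5 SD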;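 note: more negative B-score means stronger inhibition of thallium flux through KCNK3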
KCNK9 inh = KCNK9 potassium channel inhibitors, primary screen, HEK293 cells, thallium flux; FluxOR thallium flux fluorescence; active compounds read low; B-score at 10 µM; actives 1.2% (n = 310,000); AID 488922, 2010;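 active = ratio B-score over 3 SD below the library mean, with starting fluorescence within 5 SD of its mean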;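 note: negative B-score means less thallium flux so channel inhibition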
KCNQ1 inh = inhibitors of human KCNQ1 channel, primary screen, cell-based, thallium flux, high-throughput | Potassium voltage-gated channel subfamily KQT member 1 (Homo sapiens), P51787 | CHO-K1 KCNQ1, FluxOR thallium flux fluorescence; active compounds read high | B-score at 10 µM | actives 1.3% (n = 310,000);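 active = compounds whose thallium flux B-score, printed positive for inhibition, exceeds three library SD while starting fluorescence stays within three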;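 note: channel opened by potassium depolarization with thallium stimulus after 20 min compound exposure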
KCNQ1 pot = potentiators or activators of KCNQ1 channel, primary screen, cell-based, thallium flux, high-throughput; Potassium voltage-gated channel subfamily KQT member 1 (Homo sapiens), P51787; CHO-K1 KCNQ1, thallium flux FluxOR fluorescence; active compounds read high; B-score at 10 µM; actives 0.35% (n = 310,000);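 active = fluorescence ratio B-score, a plate-corrected score, at least three library SD, with initial intensity B-score within 5 SD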
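Material: CHO-K1 cells stably expressing KCNQ1. Medium: assay buffer for compound exposure, DMSO matched across wells. Reagent: K+/Tl+ depolarizing stimulus. Compound dosing: single-concentration screen. Times: 37 °C overnight plating, 90-min dark dye load, 20-min compound pretreatment. Technique: FluxOR Tl+ flux fluorescence.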
KCNK3 confirm = retest of human KCNK3 channel inhibitors, confirmation, CHO cells, FluxOR thallium flux, triplicate; shares compounds with KCNK3 block; FluxOR fluorescence; 0% buffer, 100% carvedilol maximal block; ratio percent of control, % at 10 µM; actives 99% (n = 2,400);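 active = ratio percent of control, averaged over triplicates, above buffer control mean plus 5 SD, cut at about 64% in these data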;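 note: ratio is the fluorescence rise from min to max over baseline after thallium stimulus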
KCNK3 noninduced = thallium flux inhibition in non-induced cells, primary screen, counter-screen for KCNK3 inhibitor project, cell-based, non-induced KCNK3 line, FluxOR thallium, triplicate; actives 40% (n = 2,400); thallium flux ratio (lower = more inhibition) at 10 µM; non-induced KCNK3 parental cells; active compounds read low; shares compounds with KCNK3 block; AID 651747, 2012;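 active = thallium flux ratio, averaged over three wells, more than 5 SD below the buffer control mean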;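 note: host cells are CHO cells without KCNK3 induction; ratio is peak minus trough fluorescence over baseline then normalized to buffer controls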
* = called active by the depositor; i = inactive; . = no result shown.

SMILES	hERG rescue	KCNK3 block	KCNK9 inh	KCNQ1 inh	KCNQ1 pot	KCNK3 confirm	KCNK3 noninduced
Cc1ccn2c(-c3csc(NCc4ccccc4)n3)c(C)nc2c1	-27.1	-8.72*	i	i	i	107.3*	0.144*
CCCn1nc([N+](=O)[O-])c(C(C#N)c2nc3ccccc3s2)c(Cl)c1=O (centres undefined)	-22.7	-8.76*	i	14*	i	132.7*	0.108*
O=C(c1ccc(-c2ccccc2)cc1)C1CCCN(Cc2ccncc2)C1 (centres undefined)	-23.7	-10.4*	i	i	i	128.7*	i
Cc1ccc(O)c(-c2cc(-c3ccccc3[N+](=O)[O-])[nH]n2)c1	-16.5	i	i	i	i	.	.
CC(O)(CC(=O)CC(=O)c1ccccc1)c1ccccc1 (centres undefined)	.	i	.	.	.	.	.
CN(C(=O)c1ccc(COc2ccccc2Cl)o1)c1ccccc1	-2.5	-9.94*	i	i	i	82.0*	i
CCCSc1nsc(NC(=O)CC)n1	-4.5	i	i	i	i	.	.
CCc1c(C(=O)N2CCCN(C)CC2)csc1C	-2.5	i	i	i	i	.	.
O=C(CSc1nc2ccccc2c(=O)n1Cc1ccco1)c1ccccc1	0.7	-10.8*	i	i	i	91.3*	i
O=C(Nc1ccccc1N1CCN(c2ccccc2)CC1)c1ccccc1F	-2.3	-9.74*	i	i	i	125.0*	0.112*
CCCN(CC(=O)Nc1cc(Cl)ccc1Cl)C(=O)c1ccc2n[nH]nc2c1	.	i	.	.	.	.	.
COCCNC(=O)C(OC(=O)c1nsc(Cl)c1Cl)C(C)C (centres undefined)	-3.3	i	i	i	i	.	.
CC(=O)N1CCN(c2nc(CC(C)C)c3c(c2C#N)CCC3)CC1	-4.6	i	i	i	i	.	.
COc1ccccc1NC(=O)c1ccc(COc2ccccc2OC)cc1	-7.5	-8.81*	i	i	i	102.7*	i
CCCCN1C(=O)C(C(=O)OCc2ccccc2)CC2=C1CCCC2=O (centres undefined)	.	i	.	.	.	.	.
COC(=O)CSc1nnc2n(C3CCCCC3)c(=O)c3c4c(sc3n12)CCCC4	-10.5	-9.52*	i	i	i	96.0*	0.153*
O=C1N(CCCl)c2ccc(Br)cc2C12OCCO2	-5.2	i	i	i	i	.	.
Cc1cccc(/C(N)=N/OC(=O)c2cccc3ccccc23)c1	-6.7	-9.25*	i	i	i	91.7*	i
COc1cc(OC)cc(-c2c(C#Cc3ccsc3)c3cc(-c4cc(F)cc(F)c4)ccc3n2C)c1	.	i	.	.	.	.	.
c1ccc(-c2nc(NCc3cccnc3)c3ccccc3n2)cc1	-15.1	-9.18*	i	i	i	110.7*	0.15*
CCOCCc1nn2c(=O)cc(CSCC(=O)Nc3cc(C)cc(C)c3)nc2s1	-9.9	i	i	i	i	.	.
O=C(Nc1ccc2c(c1)OCO2)c1cnn2c(C(F)(F)F)cc(-c3ccco3)nc12	.	i	.	.	.	.	.
CCOC(=O)c1ccccc1NC(=O)COC(=O)CC1CCCCC1	-5.6	-9.68*	i	i	i	105.3*	0.151*
COc1cccc(CN(C)Cc2cc(=O)oc3c(C)c(C)ccc23)c1	-9.8	-10.7*	i	i	i	124.7*	0.144*
